According to ChEMBL document CHEMBL3525967, “In vitro glucuronidation of the antibacterial triclocarban and its oxidative metabolites” (Drug Metab Dispos, 2012):
pIC50: −log10 of the molar value.

Key:
[1] = test system: Liver microsome; experiment: Intrinsic clearance in Sprague-Dawley rat liver microsomes after 30 mins by LC-ESI-MS analysis; format: ADME; details: 0.5 h
In short: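 2'-OH-TCC at 0.2, 0.5, 1, 2, 3, 5, 10 and 50 µM incubated with liver microsomes (alamethicin, MgCl2, saccharolactone, UDPGA; 37 °C), sampled at 5, 10, 15 and 30 min. Samples ≥5 µM diluted 1:9 in ACN; LC-ESI-MS. KM and vmax fitted from rate vs concentration; intrinsic clearance derived from these; mean and SD of three.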

[2] = target: T1, UDP-glucuronosyltransferase 1A1 (Homo sapiens, UniProt P22309); experiment: Drug metabolism assessed as human UGT1A1-mediated N'-glucuronide-triclocarban formation expressed in baculovirus infected insect sf9 cells incubated for 5 mins prior to UDPGA addition measured after 5 to 30 mins by LC-UV analysis; format: ADME
T1 sequence (P22309 whole entry): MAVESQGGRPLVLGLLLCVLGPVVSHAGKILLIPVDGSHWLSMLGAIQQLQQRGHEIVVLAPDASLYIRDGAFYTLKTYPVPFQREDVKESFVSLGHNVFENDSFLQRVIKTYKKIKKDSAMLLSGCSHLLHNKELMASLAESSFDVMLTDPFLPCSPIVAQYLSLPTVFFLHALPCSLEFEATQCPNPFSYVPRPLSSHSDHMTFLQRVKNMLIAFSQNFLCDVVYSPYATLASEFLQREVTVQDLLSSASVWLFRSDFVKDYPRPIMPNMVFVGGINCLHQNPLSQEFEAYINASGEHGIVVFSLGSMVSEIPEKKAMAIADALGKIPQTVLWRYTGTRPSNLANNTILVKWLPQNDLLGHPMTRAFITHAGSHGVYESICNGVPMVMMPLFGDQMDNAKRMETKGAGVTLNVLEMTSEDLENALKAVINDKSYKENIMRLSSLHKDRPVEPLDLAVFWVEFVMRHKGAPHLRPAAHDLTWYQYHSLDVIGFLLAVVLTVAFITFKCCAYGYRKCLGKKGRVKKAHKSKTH
In short: (§1)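 Microsomes or UGT Supersomes (5 µg protein) were held 15 min on ice with alamethicin in 100 mM potassium phosphate pH 7.4. TCC was added at 10 µM (2% DMSO) with 10 mM MgCl2 and 10 mM saccharolactone, pre-warmed 5 min at 37 °C, then started with UDPGA. Samples at 5, 10, 15 and 30 min were quenched in ACN. Product was read by LC-UV at 265 nm; rate came from regression over time, three incubations.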

[3] = test system: Liver microsome; experiment: Drug metabolism in human liver microsomes assessed as N-glucuronide-triclocarban formation incubated for 5 mins prior to UDPGA addition measured after 5 to 30 mins by LC-UV analysis; format: ADME
In short: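 Pooled human kidney or liver microsomes (liver: 25 mixed-gender donors), 5 µg protein, in 200 µL 100 mM potassium phosphate pH 7.4. Alamethicin pre-treated on ice 15 min. Final 10 µM TCC (2% DMSO), with 10 mM MgCl2 and 10 mM saccharolactone, preincubated 5 min at 37 °C. Started with UDPGA (20 mM stock). Sampled at 5, 10, 15 and 30 min into ACN containing 1 µM DCC internal standard.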

[4] = Inhibition of human recombinant soluble epoxide hydrolase using CMNPC as substrate
[5] = Drug metabolism in B6C3F1 mouse liver microsomes assessed as N'-glucuronide-triclocarban formation incubated for 5 mins prior to UDPGA addition measured after 5 to 30 mins by LC-UV analysis; format: ADME; in short: as §1
[6] = Drug excretion in Swiss webster mouse urine assessed as 6-O-glucuronide-triclocarban formation at 5 mg/kg, po by LC-MS analysis; format: ADME, organism-based; set-up: dose 5 mg/kg, route oral; details: in vivo
In short: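 Mice were housed two per metabolic cage, with blank urine collected over the 24 h before dosing. TCC was given by oral gavage as a 1 mg/mL solution in 20/80 DMSO/PEG400 (v/v) at 5 mg/kg. Urine was collected at 0-24 h and 24-48 h and analysed by online LC-MS. Values are the mean of two independent experiments.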

[7] = target: T2, UDP-glucuronosyltransferase 1A6 (Homo sapiens, UniProt P19224); experiment: Drug metabolism assessed as human UGT1A6-mediated N'-glucuronide-triclocarban formation expressed in baculovirus infected insect sf9 cells incubated for 5 mins prior to UDPGA addition measured after 5 to 30 mins by LC-UV analysis; format: ADME; in short: as §1
T2 sequence (P19224 whole entry): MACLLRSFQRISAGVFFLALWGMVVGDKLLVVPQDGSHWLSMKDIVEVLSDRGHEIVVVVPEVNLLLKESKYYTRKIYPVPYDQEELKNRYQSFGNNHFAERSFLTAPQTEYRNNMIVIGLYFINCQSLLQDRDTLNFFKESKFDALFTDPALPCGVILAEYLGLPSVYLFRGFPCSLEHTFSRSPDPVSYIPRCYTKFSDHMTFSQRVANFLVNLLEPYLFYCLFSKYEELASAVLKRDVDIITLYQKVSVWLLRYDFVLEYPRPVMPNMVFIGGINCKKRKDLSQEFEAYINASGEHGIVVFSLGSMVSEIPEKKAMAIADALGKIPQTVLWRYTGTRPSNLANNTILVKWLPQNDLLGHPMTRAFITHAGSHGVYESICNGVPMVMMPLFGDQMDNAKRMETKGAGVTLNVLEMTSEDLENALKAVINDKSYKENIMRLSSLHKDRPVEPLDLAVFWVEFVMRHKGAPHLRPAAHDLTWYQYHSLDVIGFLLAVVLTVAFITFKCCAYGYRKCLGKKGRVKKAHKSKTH

[8] = test system: Liver microsome; experiment: Drug metabolism in Sprague-Dawley rat liver microsomes assessed as N'-glucuronide-triclocarban formation incubated for 5 mins prior to UDPGA addition measured after 5 to 30 mins by LC-UV analysis; format: ADME; in short: as §1
[9] = target: T3, UDP-glucuronosyltransferase 1A10 (Homo sapiens, UniProt Q9HAW8); experiment: Drug metabolism assessed as human UGT1A10-mediated N'-glucuronide-triclocarban formation expressed in baculovirus infected insect sf9 cells incubated for 5 mins prior to UDPGA addition measured after 5 to 30 mins by LC-UV analysis; format: ADME; in short: as §1
T3 sequence (Q9HAW8 whole entry): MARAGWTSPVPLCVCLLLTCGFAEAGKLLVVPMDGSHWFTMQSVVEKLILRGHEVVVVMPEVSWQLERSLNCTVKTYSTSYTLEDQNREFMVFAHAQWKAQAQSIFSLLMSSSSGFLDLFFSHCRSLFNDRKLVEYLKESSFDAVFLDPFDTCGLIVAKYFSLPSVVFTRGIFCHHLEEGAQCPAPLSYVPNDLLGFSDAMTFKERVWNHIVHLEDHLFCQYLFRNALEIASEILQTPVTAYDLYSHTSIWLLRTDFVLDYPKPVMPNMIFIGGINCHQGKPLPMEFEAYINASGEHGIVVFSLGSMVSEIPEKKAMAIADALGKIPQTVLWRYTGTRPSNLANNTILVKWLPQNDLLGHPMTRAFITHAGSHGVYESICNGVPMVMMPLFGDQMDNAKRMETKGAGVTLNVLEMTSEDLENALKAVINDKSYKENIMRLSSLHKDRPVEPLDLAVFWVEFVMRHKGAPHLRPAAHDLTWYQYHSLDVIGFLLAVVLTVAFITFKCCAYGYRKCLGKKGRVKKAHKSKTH

Row | Structure (SMILES) | CLH [1] | Drug metabolism [2] | Drug metabolism [3] | pIC50 [4] | Drug metabolism [5] | Drug excretion [6] | Drug metabolism [7] | Drug metabolism [8] | Drug metabolism [9]
1 | O=C(Nc1ccc(Cl)c(Cl)c1)Nc1ccc(Cl)cc1O | 2860 µL/min/mg | – | – | – | – | – | – | – | –
2 | O=C(Nc1ccc(Cl)cc1)Nc1ccc(Cl)c(Cl)c1 [TRICLOCARBAN] | – | metabolite_not_detected | metabolite_not_detected | 7.62 | metabolite_not_detected | metabolite_detected | metabolite_not_detected | metabolite_not_detected | metabolite_not_detected
